The nature of assay [1]: Antiplatelet activity against 10^-5 M ADP-induced human platelet aggregation at 100 uM by light transmission aggregometry. It is filed as functional. An outline of the steps: (§1)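 Platelet-rich plasma came from healthy volunteers' blood collected in sodium citrate (9:1) and spun at 150g, 21 °C for 10 min. Samples were prewarmed to 37 °C with compound (10^-4 M) or vehicle, then ADP was added (final 10^-5 or 10^-6 M). Shape change and aggregation were followed by light transmission for 3 min. Results are % of vehicle aggregation, mean of at least 2 experiments.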

A short description of assay [2]: Antiplatelet activity against 10^-6 M ADP-induced human platelet aggregation at 100 uM by light transmission aggregometry. It is filed as functional. An outline of the steps: as §1
Assay [3] deals with Adenosine receptor A2a (Homo sapiens) (UniProt P29274). Put plainly: Displacement of [3H]ZM241385 from human adenosine A2A receptor expressed in CHO cells at 10 uM. It is filed as cell-based. The gist of the method:
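Membranes from CHO cells expressing hA2A (50 µg protein) were incubated with [3H]ZM-241385 1 nM in 50 mM Tris HCl with 10 mM MgCl2, pH 7.4, for 60 min at 4 °C. Non-specific binding was defined with 1 µM ZM-241385. Samples were filtered on GF/B and counted by scintillation. Results are % displacement at the tested concentration, mean ± SEM of four experiments in triplicate.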
(In general: Loss of bound radioactivity is the signal in a displacement assay; it reports binding, not function.)

Assay [4] deals with T1, Adenosine receptor A1 (Homo sapiens) (UniProt P30542).
T1 sequence (whole entry): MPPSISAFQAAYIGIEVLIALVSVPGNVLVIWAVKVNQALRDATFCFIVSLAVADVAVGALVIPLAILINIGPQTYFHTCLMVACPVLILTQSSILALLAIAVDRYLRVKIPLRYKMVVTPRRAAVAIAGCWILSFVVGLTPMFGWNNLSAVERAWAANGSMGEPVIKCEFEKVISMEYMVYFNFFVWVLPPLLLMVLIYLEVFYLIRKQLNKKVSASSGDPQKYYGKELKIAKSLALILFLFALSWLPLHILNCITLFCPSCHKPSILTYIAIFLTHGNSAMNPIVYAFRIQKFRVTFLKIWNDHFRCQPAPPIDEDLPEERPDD
Put plainly: Displacement of [3H]DPCPX from human adenosine A1 receptor expressed in CHO cells at 10 uM. It is filed as cell-based. An outline of the steps:
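Membranes from CHO cells expressing hA1 (50 µg protein) were incubated with [3H]DPCPX 1 nM in 50 mM Tris HCl pH 7.4 for 120 min at 25 °C. Non-specific binding was defined with 10 µM CHA. Bound ligand was separated by GF/B filtration and counted by scintillation. Results are % displacement of specific binding at the bracketed test concentration, mean ± SEM of four experiments in triplicate.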

Assay [5] deals with Adenosine receptor A2b (Homo sapiens) (UniProt P29275). Put plainly: Antagonist activity at human adenosine A2b receptor expressed in CHO cells expressed in inhibition of cAMP level. Also on record: concentration or dose not given beside the values. The note with it: concentration not given here. (In general: Changes in cAMP serve as a functional read-out for many G protein-coupled receptors.)

The target is the same in assay [6]. Put plainly: Antagonist activity at human adenosine A2b receptor expressed in CHO cells expressed in inhibition of NECA-induced cAMP level. The arrangement: concentration or dose not given beside the values. As to conditions: concentration not given here.
The target of assay [7] is T2, Adenosine receptor A3 (Homo sapiens) (UniProt P0DMS8).
T2 sequence (whole entry): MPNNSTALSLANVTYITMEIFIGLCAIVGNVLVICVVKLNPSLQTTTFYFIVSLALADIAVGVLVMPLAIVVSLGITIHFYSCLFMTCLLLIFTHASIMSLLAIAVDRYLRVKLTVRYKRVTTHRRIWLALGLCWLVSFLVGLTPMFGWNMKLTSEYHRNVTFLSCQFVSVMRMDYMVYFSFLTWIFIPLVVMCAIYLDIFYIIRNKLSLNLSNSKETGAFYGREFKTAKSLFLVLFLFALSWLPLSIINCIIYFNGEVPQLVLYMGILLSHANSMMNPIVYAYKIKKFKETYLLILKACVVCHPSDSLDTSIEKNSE
Kind of assay: Displacement of [3H]ABMECA from human adenosine A3 receptor expressed in CHO cells at 10 uM. It is filed as cell-based. As to conditions: in the assay text read “[125I]ABMECA” for “[3H]ABMECA”. The gist of the method:
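Non-specific binding was defined with 1 µM AB-MECA. Samples were filtered on GF/B and radioactivity was counted. Results are % displacement at the tested concentration, mean ± SEM of four experiments in triplicate.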

Assay [8] concerns the target T2, Adenosine receptor A3 (Homo sapiens). Put plainly: Displacement of [125I]ABMECA from human adenosine A3 receptor expressed in CHO cells at 10 uM.
Assay [9] addresses P2Y purinoceptor 12 (Homo sapiens, UniProt Q9H244). Put plainly: Antagonist activity at human recombinant P2Y12 receptor expressed in CHO FlpIn cells assessed as reduction n 2-methylthio-ADP mediated inhibition of forskolin-induced cAMP response element-directed luciferase expression by bright-glo assay. It is filed as functional, cell-based. The gist of the method: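 CHO FlpIN cells stably expressing human P2Y12 were transiently transfected with a pCRE-luc reporter. After 24 h they were switched to physiological salt solution and exposed to forskolin 1 µM ± 2-methylthio-ADP 10 nM plus varying antagonist concentrations (DMSO vehicle) for 3.5 h at 37 °C. Luminescence was read after lysis with Bright-Glo. Responses are % of 2-methylthio-ADP response with DMSO only; n=4–8.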

Adenosine receptor A2a (Homo sapiens), sequence (P29274 whole entry): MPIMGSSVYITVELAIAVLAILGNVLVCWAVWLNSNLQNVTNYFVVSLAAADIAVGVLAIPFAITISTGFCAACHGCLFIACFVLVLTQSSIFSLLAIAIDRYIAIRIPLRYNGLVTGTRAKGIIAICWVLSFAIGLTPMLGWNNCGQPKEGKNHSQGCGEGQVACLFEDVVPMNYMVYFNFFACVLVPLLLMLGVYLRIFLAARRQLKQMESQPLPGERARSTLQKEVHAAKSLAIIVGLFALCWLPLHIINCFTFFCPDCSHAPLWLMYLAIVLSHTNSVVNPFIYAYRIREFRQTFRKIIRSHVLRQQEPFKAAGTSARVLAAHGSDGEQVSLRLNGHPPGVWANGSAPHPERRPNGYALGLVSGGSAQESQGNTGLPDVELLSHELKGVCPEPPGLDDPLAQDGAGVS
P2Y purinoceptor 12, sequence (Q9H244 whole entry): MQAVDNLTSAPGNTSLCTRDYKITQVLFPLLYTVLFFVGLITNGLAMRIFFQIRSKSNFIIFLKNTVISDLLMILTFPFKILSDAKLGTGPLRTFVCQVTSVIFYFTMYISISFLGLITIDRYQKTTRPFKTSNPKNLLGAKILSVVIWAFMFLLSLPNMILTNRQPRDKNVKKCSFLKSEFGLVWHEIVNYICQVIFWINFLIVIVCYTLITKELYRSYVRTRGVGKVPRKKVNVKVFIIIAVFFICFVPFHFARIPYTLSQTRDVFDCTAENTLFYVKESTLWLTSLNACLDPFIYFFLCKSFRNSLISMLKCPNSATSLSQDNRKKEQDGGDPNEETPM

On to `CCCCCSc1nc(N)cc(OS(=O)(=O)c2ccc(C)cc2)n1`, for which the Activity in assay [1] amounted to 88%; in assay [2], 96%.

On to `Nc1cc(=O)[nH]c(SCCO)n1`, for which the Activity in assay [1] is recorded as 99%; in assay [2] it was 114%.

`Cc1ccc(S(=O)(=O)Oc2cc(N)nc(SCC(F)(F)F)n2)cc1`: the figures for the Activity in [1] and in assay [2] were 101% and 105%, respectively.

`Cn1c(SCc2ccccc2Cl)nc(N)cc1=O`: the Activity is reported as 88% in assay [1] and 61% in assay [2].

As to `O=c1cc(O)nc(SCc2ccccc2Cl)[nH]1`, the Activity in [1] was found to be 96%; in assay [2] it was 97%.

`CN(C)c1cccc2c(S(=O)(=O)Oc3cc(N)nc(SCc4ccccc4Cl)n3)cccc12`: the Activity in [1] was determined as 101%; in assay [2], 96%.

In general, inhibition refers to the change of the read-out against control, counted positive when it falls. Turning to `CC(C)(C)OC(=O)NCCSc1nc(N)cc(=O)[nH]1`, the Activity was 7% in assay [3]; 7% in assay [4]; 76% in [1]; 21% in assay [7]; 40% in assay [2]. Besides, the inhibition in assay [5] stood at 3%; in assay [6] it was 8%.

`CN(C)c1cccc2c(S(=O)(=O)Oc3cc(N)nc(SCCN)n3)cccc12`: the Activity in [1] is reported as 99%; in assay [2], 83%.

As for `O=C(Nc1ccccc1)Nc1cc(=O)[nH]c(SCc2ccccc2Cl)n1`, the Activity in assay [1] is on record as 94%; in [2], 91%.

On to `Cc1ccc(S(=O)(=O)Oc2cc(N)nc(SCc3ccccc3Cl)n2)cc1`, for which the results for the Activity in [1] and in [2] were 100% and 68%, respectively.

For the compound `Cc1ccc(S(=O)(=O)Nc2cc(N)nc(SCCN)n2)cc1`, the Activity in assay [1] and in assay [2] was 91% each time.

For the compound `Nc1cc(OS(=O)(=O)c2ccccc2Cl)nc(SCCO)n1`, the Activity in assay [1] was 100%; in assay [2] it was 110%.

On to `Cc1ccc(S(=O)(=O)NCCSc2nc(N)cc(=O)[nH]2)cc1`, for which the Activity in assay [3] was determined as 1%; in assay [4], 6%; in [1], 89%; in [7] it was 44%; in assay [2], 51%. Further, the inhibition in assay [5] was 5%; in [6], 3%.

On to `Nc1cc(=O)[nH]c(SC(c2ccccc2)(c2ccccc2)c2ccccc2)n1`, for which the Activity in assay [1] turned out to be 100%; in assay [2] it was 81%.

For the compound `Nc1cc(OS(=O)(=O)c2ccccc2Cl)nc(SCc2ccccc2Cl)n1`, the Activity in assay [1] amounted to 96%; in [2], 92%.

With `Cc1ccc(S(=O)(=O)Oc2cc(N)nc(SCCNC(=O)OC(C)(C)C)n2)cc1`, the values for the Activity in [1] and in assay [2] were 97% and 75%, respectively.

Take `CN(C)c1cccc2c(S(=O)(=O)Oc3cc(N)nc(SCCO)n3)cccc12`: the Activity in assay [3] amounted to 1%; in [4], 48%; in [1], 100%; in [7] it was 47%; in assay [2], 93%. The inhibition in assay [5] came out at 7%; in [6] it was 5%.

Regarding `CCCCCSc1nc(N)cc(OS(=O)(=O)c2ccccc2Cl)n1`, the Activity in [3] worked out at 1%; in assay [4], 4%; in assay [8] it was 23%; in [1] it was 95%; in assay [2] it was 58%. In addition, the inhibition stood at 8% in [5] and 10% in assay [6].

In the case of `CSc1nc(N)cc(OS(=O)(=O)c2ccc(C)cc2)n1`, the results for the Activity in assay [1] and in assay [2] were 96% and 120%, respectively.

`CCCCCSc1nc(N)cc(O)n1`: the Activity amounted to 100% in assay [1] and 63% in assay [2].

As to `Nc1cc(=O)[nH]c(SCc2ccccc2Cl)n1`, the Activity in assay [1] is reported as 101%; in assay [2] it was 88%.

As for `Nc1cc(OCc2ccccc2Cl)nc(SCc2ccccc2Cl)n1`, the Activity stood at 95% in assay [1] and 86% in assay [2].

Consider `Nc1cc(OS(=O)(=O)c2ccccc2Cl)nc(SCC(F)(F)F)n1`, for which the figures for the Activity in assay [1] and in assay [2] were 102% and 97%, respectively.

Turning to `CN(C)c1cccc2c(S(=O)(=O)Oc3cc(N)nc(SCC(F)(F)F)n3)cccc12`, the Activity came out at 104% in assay [1] and 115% in assay [2].

On to `Cc1ccc(S(=O)(=O)Oc2cc(N)nc(SCCO)n2)cc1`, for which the Activity came to 1% in assay [3]; 2% in assay [4]; 99% in [1]; 46% in assay [7]; 57% in assay [2]. In addition, the inhibition was 2% in assay [5] and 4% in assay [6].

What is called IC50 is the point on the concentration scale where inhibition reaches its midpoint. As for `Cc1ccc(S(=O)(=O)Oc2cc(N)nc(SCCN)n2)cc1`, the Activity in assay [3] worked out at 18%; in [4], 3%; in assay [8] it was 36%; in assay [1], 96%; in assay [2], 37%. The inhibition in assay [5] came out at 10%; in [6], 7%. Moreover, the half-maximal inhibitory concentration (IC50) in assay [9] is 8.08 µM.

The values are drawn from ChEMBL document CHEMBL1152946, “6-Amino-2-mercapto-3H-pyrimidin-4-one derivatives as new candidates for the antagonism at the P2Y12 receptors” (Bioorg Med Chem, 2009).
